Each structure is given as a SMILES string.

Details in all cases: stereoisomer not certain
One test concerns the target OR6N1 (Homo sapiens) (UniProt Q8NGY5). The essentials:
(§1)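 Whether a receptor–molecule pair is responsive (active) rests on the original authors' judgment that its measured signal was statistically different from baseline. Pairs without that judgment are non-responsive (inactive). Sources used varied assay methods, commonly transient luciferase assays in mammalian cell lines.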

For the next test, the target named is OR6N2 (Homo sapiens) (UniProt Q8NGY6). The essentials:
as §1

The next test addresses T1, OR6P1 (Homo sapiens) (UniProt Q8NGX9).
T1 sequence (whole entry): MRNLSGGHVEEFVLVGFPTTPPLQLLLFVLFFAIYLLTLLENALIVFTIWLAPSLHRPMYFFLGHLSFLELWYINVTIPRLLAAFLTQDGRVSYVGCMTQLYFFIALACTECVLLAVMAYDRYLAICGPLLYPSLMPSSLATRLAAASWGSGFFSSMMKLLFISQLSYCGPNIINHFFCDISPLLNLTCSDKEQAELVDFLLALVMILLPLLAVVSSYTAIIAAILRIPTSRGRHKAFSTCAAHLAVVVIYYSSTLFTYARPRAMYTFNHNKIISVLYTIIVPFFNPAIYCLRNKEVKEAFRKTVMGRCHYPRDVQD
The essentials:
as §1

The target of another test is OR6Q1 (Homo sapiens) (UniProt Q8NGQ2). The essentials: as §1
Chain of OR6Q1 (Homo sapiens) (Q8NGQ2 whole entry): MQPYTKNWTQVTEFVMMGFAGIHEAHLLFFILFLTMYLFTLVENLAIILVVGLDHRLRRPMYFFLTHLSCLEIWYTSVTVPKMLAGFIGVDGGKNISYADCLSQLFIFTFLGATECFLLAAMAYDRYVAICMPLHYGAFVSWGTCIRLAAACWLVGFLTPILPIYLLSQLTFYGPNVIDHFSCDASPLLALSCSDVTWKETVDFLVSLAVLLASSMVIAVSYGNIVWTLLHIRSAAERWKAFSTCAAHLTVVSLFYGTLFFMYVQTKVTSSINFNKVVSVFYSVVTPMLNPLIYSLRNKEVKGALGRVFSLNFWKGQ
The target in another test is OR6S1 (Homo sapiens) (UniProt Q8NH40). The essentials:
as §1

A further test addresses OR6T1 (Homo sapiens) (UniProt Q8NGN1). The method in brief:
as §1

The target in another test is OR6V1 (Homo sapiens) (UniProt Q8N148). The essentials: as §1
Chain of OR6V1 (Homo sapiens) (Q8N148 whole entry): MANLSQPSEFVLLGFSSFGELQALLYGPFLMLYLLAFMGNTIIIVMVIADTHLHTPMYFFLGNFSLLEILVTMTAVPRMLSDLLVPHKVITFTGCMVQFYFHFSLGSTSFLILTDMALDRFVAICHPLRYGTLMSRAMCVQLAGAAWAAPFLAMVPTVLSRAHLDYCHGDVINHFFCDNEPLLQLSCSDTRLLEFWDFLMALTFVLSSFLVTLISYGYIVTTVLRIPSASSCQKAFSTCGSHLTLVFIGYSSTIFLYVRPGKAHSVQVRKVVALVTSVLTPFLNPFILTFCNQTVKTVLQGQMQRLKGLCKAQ
Another test has as its target OR6X1 (Homo sapiens) (UniProt Q8NH79). The essentials:
as §1

A further test has as its target OR6Y1 (Homo sapiens) (UniProt Q8NGX8). The method in brief:
as §1

The target of the next test is OR7A10 (Homo sapiens) (UniProt O76100). The essentials: as §1
Chain of OR7A10 (Homo sapiens) (O76100 whole entry): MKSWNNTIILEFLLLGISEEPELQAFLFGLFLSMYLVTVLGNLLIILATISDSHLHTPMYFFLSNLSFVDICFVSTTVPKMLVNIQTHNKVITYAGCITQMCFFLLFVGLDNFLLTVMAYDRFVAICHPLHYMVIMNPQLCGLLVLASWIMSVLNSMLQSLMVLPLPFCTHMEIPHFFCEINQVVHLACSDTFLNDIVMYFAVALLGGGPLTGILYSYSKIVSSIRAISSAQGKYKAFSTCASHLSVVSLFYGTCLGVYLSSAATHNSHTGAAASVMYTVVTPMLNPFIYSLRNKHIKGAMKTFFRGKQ
Another test concerns the target OR7A17 (Homo sapiens) (UniProt O14581). The essentials:
as §1

In a further test the target is OR7A5 (Homo sapiens) (UniProt Q15622). The method in brief:
as §1

The next test deals with OR7C1 (Homo sapiens) (UniProt O76099). The method in brief:
as §1

A further test concerns the target OR7C2 (Homo sapiens) (UniProt O60412). The essentials:
as §1

In a further test the target is OR7D2 (Homo sapiens) (UniProt Q96RA2). The essentials:
as §1

The test system of another test is OR6M1 T276K. The essentials:
as §1

The subject of a further test is OR6S1 T42I V156I. The essentials: as §1
Another test relates to OR6T1 N2D. The essentials: as §1
Another test concerns OR7A5 M81I. The method in brief: as §1
The subject of another test is OR7C1 V126I E171K. The essentials:
as §1
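Note: active if original authors judged signal statistically different from baseline.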

Chain of OR7D2 (Homo sapiens) (Q96RA2 whole entry): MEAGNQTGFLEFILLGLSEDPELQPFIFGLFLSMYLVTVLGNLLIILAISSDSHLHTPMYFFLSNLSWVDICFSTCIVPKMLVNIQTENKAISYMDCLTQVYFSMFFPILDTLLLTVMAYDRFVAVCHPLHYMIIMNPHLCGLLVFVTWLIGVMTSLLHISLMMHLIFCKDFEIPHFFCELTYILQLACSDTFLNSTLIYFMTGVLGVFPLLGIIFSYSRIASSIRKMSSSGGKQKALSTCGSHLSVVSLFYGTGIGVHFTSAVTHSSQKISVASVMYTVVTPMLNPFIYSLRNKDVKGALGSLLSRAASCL
Chain of OR6X1 (Homo sapiens) (Q8NH79 whole entry): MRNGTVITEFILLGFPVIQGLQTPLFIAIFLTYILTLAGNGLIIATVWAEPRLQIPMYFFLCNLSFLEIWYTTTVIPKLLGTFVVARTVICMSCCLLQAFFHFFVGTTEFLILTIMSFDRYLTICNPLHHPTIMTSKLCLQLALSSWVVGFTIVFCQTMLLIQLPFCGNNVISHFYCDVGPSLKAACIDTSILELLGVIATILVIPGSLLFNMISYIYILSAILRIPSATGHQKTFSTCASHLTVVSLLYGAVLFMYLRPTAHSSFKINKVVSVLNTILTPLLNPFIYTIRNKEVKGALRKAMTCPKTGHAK
Chain of OR7A17 (Homo sapiens) (O14581 whole entry): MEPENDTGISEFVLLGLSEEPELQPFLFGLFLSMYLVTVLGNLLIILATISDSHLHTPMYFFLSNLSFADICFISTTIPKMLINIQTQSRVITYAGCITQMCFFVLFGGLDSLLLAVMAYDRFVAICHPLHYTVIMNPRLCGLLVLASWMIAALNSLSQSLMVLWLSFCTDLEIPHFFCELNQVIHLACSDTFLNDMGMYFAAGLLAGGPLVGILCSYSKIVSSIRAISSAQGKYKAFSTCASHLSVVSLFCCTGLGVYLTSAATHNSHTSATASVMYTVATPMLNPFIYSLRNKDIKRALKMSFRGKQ
Chain of OR6N1 (Homo sapiens) (Q8NGY5 whole entry): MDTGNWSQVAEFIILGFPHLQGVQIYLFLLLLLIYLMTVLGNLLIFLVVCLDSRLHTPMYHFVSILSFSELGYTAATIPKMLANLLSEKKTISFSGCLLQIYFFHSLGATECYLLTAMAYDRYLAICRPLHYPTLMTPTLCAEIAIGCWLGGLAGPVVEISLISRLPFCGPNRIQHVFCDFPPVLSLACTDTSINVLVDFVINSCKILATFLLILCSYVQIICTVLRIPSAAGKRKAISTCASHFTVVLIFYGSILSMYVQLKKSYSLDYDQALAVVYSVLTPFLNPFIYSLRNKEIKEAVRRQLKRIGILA
Chain of OR7C2 (Homo sapiens) (O60412 whole entry): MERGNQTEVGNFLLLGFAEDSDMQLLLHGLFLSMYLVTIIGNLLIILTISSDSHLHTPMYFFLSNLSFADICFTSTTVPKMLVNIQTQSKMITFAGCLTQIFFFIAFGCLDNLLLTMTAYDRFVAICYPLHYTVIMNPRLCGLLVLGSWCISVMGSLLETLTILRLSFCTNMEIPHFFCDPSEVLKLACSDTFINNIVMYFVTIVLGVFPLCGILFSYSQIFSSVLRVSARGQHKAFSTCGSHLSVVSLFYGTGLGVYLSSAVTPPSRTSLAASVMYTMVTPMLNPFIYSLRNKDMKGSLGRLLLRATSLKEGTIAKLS
Chain of OR7C1 (Homo sapiens) (O76099 whole entry): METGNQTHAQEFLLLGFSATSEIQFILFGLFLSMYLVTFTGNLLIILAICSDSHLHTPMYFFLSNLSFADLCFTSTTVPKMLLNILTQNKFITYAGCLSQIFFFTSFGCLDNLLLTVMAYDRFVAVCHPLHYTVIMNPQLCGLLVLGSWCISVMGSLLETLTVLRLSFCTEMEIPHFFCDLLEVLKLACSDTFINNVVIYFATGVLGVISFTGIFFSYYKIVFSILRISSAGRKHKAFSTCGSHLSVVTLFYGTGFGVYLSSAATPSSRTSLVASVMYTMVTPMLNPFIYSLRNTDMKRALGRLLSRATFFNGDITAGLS
Chain of OR7A5 (Homo sapiens) (Q15622 whole entry): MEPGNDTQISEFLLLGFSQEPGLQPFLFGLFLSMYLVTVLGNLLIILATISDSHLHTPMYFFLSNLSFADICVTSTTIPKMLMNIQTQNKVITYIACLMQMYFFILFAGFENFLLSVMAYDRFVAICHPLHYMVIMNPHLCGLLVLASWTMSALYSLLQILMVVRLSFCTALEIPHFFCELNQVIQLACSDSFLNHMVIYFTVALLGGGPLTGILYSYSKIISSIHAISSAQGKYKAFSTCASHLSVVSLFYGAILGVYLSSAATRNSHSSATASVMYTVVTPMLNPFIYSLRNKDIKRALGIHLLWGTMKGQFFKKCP
Chain of OR6N2 (Homo sapiens) (Q8NGY6 whole entry): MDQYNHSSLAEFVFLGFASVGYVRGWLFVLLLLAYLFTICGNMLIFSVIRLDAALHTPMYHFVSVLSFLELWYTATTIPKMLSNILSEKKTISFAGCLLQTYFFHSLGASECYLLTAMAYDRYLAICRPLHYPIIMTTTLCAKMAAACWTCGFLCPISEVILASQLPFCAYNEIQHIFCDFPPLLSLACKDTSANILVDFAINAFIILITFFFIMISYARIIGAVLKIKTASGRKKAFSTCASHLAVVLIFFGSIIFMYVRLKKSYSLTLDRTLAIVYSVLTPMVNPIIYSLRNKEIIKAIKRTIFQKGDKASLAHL
Chain of OR6T1 (Homo sapiens) (Q8NGN1 whole entry): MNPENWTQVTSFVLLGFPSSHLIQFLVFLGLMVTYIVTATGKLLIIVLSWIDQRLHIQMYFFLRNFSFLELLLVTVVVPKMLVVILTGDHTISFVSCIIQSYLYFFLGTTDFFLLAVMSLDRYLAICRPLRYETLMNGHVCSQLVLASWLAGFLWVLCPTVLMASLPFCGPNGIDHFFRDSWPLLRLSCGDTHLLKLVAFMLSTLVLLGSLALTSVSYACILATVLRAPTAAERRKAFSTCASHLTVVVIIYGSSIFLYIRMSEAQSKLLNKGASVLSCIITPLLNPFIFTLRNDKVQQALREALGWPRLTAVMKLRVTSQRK
Chain of OR6S1 (Homo sapiens) (Q8NH40 whole entry): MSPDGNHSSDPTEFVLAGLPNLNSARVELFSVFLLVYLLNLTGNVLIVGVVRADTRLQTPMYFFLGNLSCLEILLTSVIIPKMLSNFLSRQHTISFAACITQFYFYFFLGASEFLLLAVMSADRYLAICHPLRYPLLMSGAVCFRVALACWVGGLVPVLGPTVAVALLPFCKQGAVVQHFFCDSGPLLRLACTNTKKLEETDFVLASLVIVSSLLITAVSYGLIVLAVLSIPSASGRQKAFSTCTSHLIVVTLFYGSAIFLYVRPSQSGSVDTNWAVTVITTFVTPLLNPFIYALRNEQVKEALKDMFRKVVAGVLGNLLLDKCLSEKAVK
Chain of OR6Y1 (Homo sapiens) (Q8NGX8 whole entry): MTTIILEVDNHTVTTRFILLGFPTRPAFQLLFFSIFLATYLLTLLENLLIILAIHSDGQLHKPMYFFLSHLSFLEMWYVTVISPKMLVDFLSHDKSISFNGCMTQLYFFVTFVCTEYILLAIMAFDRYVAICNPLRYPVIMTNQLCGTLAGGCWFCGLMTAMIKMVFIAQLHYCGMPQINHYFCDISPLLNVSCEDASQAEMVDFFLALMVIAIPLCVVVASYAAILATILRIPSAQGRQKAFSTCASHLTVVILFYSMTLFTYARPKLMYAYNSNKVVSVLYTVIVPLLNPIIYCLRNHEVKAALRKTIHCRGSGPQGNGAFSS
Chain of OR6M1 T276K (as listed by the source, stated change not applied): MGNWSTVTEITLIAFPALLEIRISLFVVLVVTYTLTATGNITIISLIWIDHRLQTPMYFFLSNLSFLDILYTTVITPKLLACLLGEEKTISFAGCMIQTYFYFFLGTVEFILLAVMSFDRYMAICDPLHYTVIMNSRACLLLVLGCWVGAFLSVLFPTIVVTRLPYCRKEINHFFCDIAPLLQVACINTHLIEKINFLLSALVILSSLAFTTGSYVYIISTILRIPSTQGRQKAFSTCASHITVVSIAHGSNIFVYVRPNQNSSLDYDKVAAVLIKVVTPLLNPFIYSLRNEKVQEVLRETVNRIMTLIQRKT

As for `Cc1c([N+](=O)[O-])c(C)c([N+](=O)[O-])c(C(C)(C)C)c1[N+](=O)[O-]`, the “odorant receptor agonist call” value with OR6N1 (Homo sapiens), with OR6N2 (Homo sapiens), with OR6P1 (Homo sapiens), in the test with OR6Q1 (Homo sapiens), with OR6S1 (Homo sapiens) and with OR6T1 (Homo sapiens) was “inactive” in each case. For the same molecule, the “odorant receptor agonist call” value with OR6V1 (Homo sapiens), with OR6X1 (Homo sapiens), in the test with OR6Y1 (Homo sapiens), with OR7A10 (Homo sapiens), in the test with OR7A17 (Homo sapiens) and in the test with OR7A5 (Homo sapiens) was “inactive” in each case. The “odorant receptor agonist call” value with OR7C1 (Homo sapiens), in the test with OR7C2 (Homo sapiens) and with OR7D2 (Homo sapiens) was “inactive” throughout.
For the molecule `C=CCOC(=O)Cc1ccccc1`, the “odorant receptor agonist call” value in the test on OR6M1 T276K, with OR6N1 (Homo sapiens), with OR6N2 (Homo sapiens), with OR6P1 (Homo sapiens), in the test with OR6Q1 (Homo sapiens) and with OR6S1 (Homo sapiens) was “inactive” in each case. Also, the “odorant receptor agonist call” value in the test on OR6S1 T42I V156I, in the test with OR6T1 (Homo sapiens), with OR6T1 N2D, with OR6V1 (Homo sapiens), with OR6X1 (Homo sapiens) and with OR6Y1 (Homo sapiens) was “inactive” in each case. Besides, the “odorant receptor agonist call” value with OR7A10 (Homo sapiens), with OR7A17 (Homo sapiens), in the test with OR7A5 (Homo sapiens), in the test on OR7A5 M81I, in the test with OR7C1 (Homo sapiens) and in the test on OR7C1 V126I E171K was “inactive” each time. The “odorant receptor agonist call” value with OR7C2 (Homo sapiens) and with OR7D2 (Homo sapiens) was “inactive” throughout.
As for `COc1ccc(C=O)cc1`, the “odorant receptor agonist call” value in the test with OR6P1 (Homo sapiens) was “active”.

The values above are taken from the M2OR odorant receptor database.
